Test results taken from ChEMBL document CHEMBL1153346, “Structure-activity study of pentamidine analogues as antiprotozoal agents” (J Med Chem, 2009).
Calls of active or inactive are those of the source. The rule behind the calls is not given here.

Legend:
[1] = tested on: Trypanosoma brucei rhodesiense; assay: Antitrypanosomal activity against Trypanosoma brucei rhodesiense STIB900 trypomastigotes infected in NMRI mouse assessed as mouse survival at 20 mg/kg, ip administered from day 3 to day 6 postinfection; assay type: functional; details: route intraperitoneal
Method in brief: (§1)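 STIB900 acute mouse model. Dosing was intraperitoneal, daily for four days, in DMSO diluted with water to 10% final DMSO. An infected untreated control group was kept. Tail blood was checked for parasitemia to day 60, and deaths were recorded to give mean survival days. Mice surviving and aparasitemic at day 60 counted as cured.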

L6 = assay: Cytotoxicity against rat L6 cells after 70 hrs by alamar blue assay; assay type: cell-based; details: L6, 70 h
Method in brief: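 L6 rat myoblasts, 4000 per well, in RPMI 1640 with 2 mM L-glutamine, HEPES, NaHCO₃ and 10% FBS. Exposed to serial dilutions (DMSO ≤1%) for 70 h at 37 °C in humidified 5% CO₂. Resazurin then added for 2-3 h; fluorescence read at ex 536/em 588 nm. IC50 from sigmoidal curves; two independent runs in duplicate.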

[2] = tested on: Trypanosoma brucei rhodesiense; assay: Antiprotozoal activity against Trypanosoma brucei rhodesiense STIB900 trypomastigotes after 70 hrs by alamar blue assay; assay type: functional, organism-based
Method in brief: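 Bloodstream forms, 2000 per well, in MEM with Earle's salts plus 0.2 mM 2-mercaptoethanol, 1 mM pyruvate, 0.5 mM hypoxanthine and 15% heat-inactivated horse serum. Exposed to serial dilutions (DMSO ≤1%) for 70 h at 37 °C in 5% CO₂. Resazurin then added for a further 2-6 h. IC50 from sigmoidal curves; two independent runs in duplicate.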

[3] = Selectivity index, ratio of IC50 for rat L6 cells to IC50 for Trypanosoma brucei rhodesiense STIB900 trypomastigotes; assay type: toxicity, cell-based; details: read-out: Ratio IC50
Method in brief: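 Ratio of L6 IC50 to STIB900 IC50. L6 cells: 4000/well in RPMI 1640 with 10% FBS, 70 h at 37 °C. Bloodstream forms: 2000/well in supplemented MEM with 15% horse serum, 70 h at 37 °C. Both read by Alamar blue fluorescence; IC50s from sigmoidal curves, two independent runs in duplicate.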

Plasmodium falciparum = assay: Antiprotozoal activity after 48 hrs against chloroquine-resistant Plasmodium falciparum K1 infected erythrocytes by [3H]hypoxanthine uptake; assay type: functional, organism-based
Method in brief: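 Erythrocytic stages in infected human red cells (hematocrit 1.25%, parasitemia 0.3%) in supplemented RPMI 1640 with Albumax II. Serial dilutions incubated at 37 °C in 93% N2/4% CO2/3% O2. [3H]-hypoxanthine (0.5 µCi/well) added at 48 h, then 24 h more. Incorporation counted by scintillation. IC50 from sigmoidal curves; two independent runs in duplicate.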

[4] = Selectivity index, ratio of IC50 for rat L6 cells to IC50 for chloroquine-resistant Plasmodium falciparum K1; assay type: toxicity, cell-based; details: read-out: Ratio IC50
Method in brief: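 Ratio of L6 IC50 to K1 IC50. L6 cells: Alamar blue assay after 70 h, 37 °C. K1: [3H]-hypoxanthine incorporation in infected red cells over 48 + 24 h at 37 °C under low O2. IC50s from sigmoidal curves, two independent runs in duplicate.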

[5] = tested on: Trypanosoma brucei rhodesiense; assay: Antitrypanosomal activity against Trypanosoma brucei rhodesiense STIB900 trypomastigotes infected in NMRI mouse assessed as survival and aparasitemic condition at 20 mg/kg, ip administered from day 3 to day 6 postinfection measured after 60 days postinfection; assay type: functional, organism-based; parameters: dose 20 mg/kg
Method in brief: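 STIB900 acute mouse model with 4 mice per group. Compound in DMSO diluted with water to a final 10% DMSO, given intraperitoneally once daily for four days. An infected, untreated control group was included. Tail blood checked for parasitemia until day 60. Mice alive and aparasitemic at day 60 counted as cured; deaths recorded for mean survival time.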

Leishmania donovani = assay: Antiprotozoal activity against Leishmania donovani MHOM/SD/62/1S-CL2D axenic amastigotes after 72 hrs; assay type: functional, organism-based
Method in brief: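 L. donovani axenic amastigotes, adapted from promastigotes and grown in amastigote medium at 37 °C. 6 × 10⁴ parasites per well with 2-fold compound dilutions (DMSO ≤1%), incubated 72 h at 37 °C in humidified 5% CO₂. Growth read by tetrazolium (CellTiter) absorbance at 490 nm. IC50 from a four-parameter dose-response fit. Average of duplicate determinations.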

[6] = Selectivity index, ratio of IC50 for rat L6 cells to IC50 for Leishmania donovani MHOM/SD/62/1S-CL2D axenic amastigotes; assay type: toxicity, cell-based; details: read-out: Ratio IC50
Method in brief: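 Amastigotes: 6 × 10⁴ parasites/well with 2-fold dilutions, 72 h at 37 °C in 5% CO2. Growth read by tetrazolium CellTiter absorbance at 490 nm; IC50 from a four-parameter dose-response fit.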

[7] = tested on: Trypanosoma brucei rhodesiense; assay: Antitrypanosomal activity against Trypanosoma brucei rhodesiense STIB900 trypomastigotes infected in NMRI mouse assessed as mouse survival at 10 mg/kg, ip administered from day 3 to day 6 postinfection; assay type: functional; details: route intraperitoneal; method in brief: as §1
[8] = tested on: Trypanosoma brucei rhodesiense; assay: Antitrypanosomal activity against Trypanosoma brucei rhodesiense STIB900 trypomastigotes infected in NMRI mouse assessed as mouse survival at 5 mg/kg, ip administered from day 3 to day 6 postinfection; assay type: functional; details: route intraperitoneal; method in brief: as §1

SMILES | Survival [1] [days] | IC50 (L6) [nM] | IC50 [2] [nM] | selectivity ratio [3] | IC50 (Plasmodium falciparum) [nM] | selectivity ratio [4] | Activity [5] | IC50 (Leishmania donovani) [nM] | selectivity ratio [6] | Survival [7] [days] | Survival [8] [days]
Cl.Cl.N=C(N)c1ccc(OCCCCOc2ccc(C(=N)N)cc2)cc1 | 24.8 | 4700 | 10 | 470 | 21 | 224 | inactive |  |  |  | 
Cl.Cl.N=C(N)c1cccc(OCCCCCCOc2cccc(C(=N)N)c2)c1 | >36 | 17100 | 75 | 228 | 13 | 1320 |  | 2380 | 7 |  | 
Cl.Cl.N=C(Nc1ccc(OCCCCCOc2ccc(NC(=N)c3ccccc3)cc2)cc1)c1ccccc1 | 7 | 3100 | 147 | 21 | 201 | 15 | inactive | > 100000 | < 1 |  | 
Cl.Cl.N=C(N)c1ccc(OCCCCCOc2ccc(C(=N)N)c(F)c2)cc1F |  | 6900 | 13 | 531 | 15 | 460 |  | 1880 | 4 | >33 | 
Cl.Cl.N=C(N)c1cccc(OCCCOc2cccc(C(=N)N)c2)c1 | >32.8 | 16200 | 52 | 312 | 17 | 953 |  | 6070 | 3 | >40 | 
Cl.N=C(N)c1ccc(OCCCCCOc2ccc(C(=N)N)cc2)cc1 [PENTAMIDINE HYDROCHLORIDE] | >44.3 |  | 7 |  | 14 |  |  |  |  | >43.5 | 
Cl.Cl.N=C(N)c1cccc(OCCCCCOc2cccc(C(=N)N)c2)c1 | 18.5 | 18400 | 65 | 283 | 19 | 968 | inactive | 3190 | 6 |  | 
Cl.Cl.Cl.Cl.N=C(N)c1ccc(OCCCCCOc2ccc(C(=N)N)cc2Cl)c(Cl)c1 | >29.5 | 11200 | 44 | 255 | 26 | 431 | inactive | 1450 | 8 |  | 
Cl.Cl.N=C(N)c1ccc(OCCCOc2ccc(C3=NCCN3)cc2)cc1 |  | 71600 | 18 | 3980 | 18 | 3980 |  | 2980 | 24 | >26.8 | 
CC(C)NC(=N)c1ccc(OCCCCCOc2ccc(C(=N)NC(C)C)cc2)cc1.Cl.Cl |  | 150000 | 27 | 5560 | 3 | 50000 |  | 17800 | 8 |  | >41.3
Cl.Cl.N=C(N)c1ccc(OCCCOc2ccc(C(=N)N)cc2N)c(N)c1 | >40 | 68700 | 156 | 440 | 27 | 2540 |  |  |  |  | 
COc1cc(C2=NCCN2)ccc1OCCCOc1ccc(C2=NCCN2)cc1OC.Cl.Cl | >60 | 105000 | 90 | 1170 | 55 | 1910 |  | 34600 | 3 | >32.8 | 
Cl.Cl.N=C(N)c1ccc(OCCCOc2ccc(C(=N)N)cc2)cc1 | 34 | 8800 | 7 | 1260 | 6 | 1470 | inactive | 1500 | 6 |  | 
CC(C)NC(=N)c1ccc(OCCCOc2ccc(C(=N)NC(C)C)cc2)cc1.Cl.Cl |  | > 192000 | 93 | > 2060 | 25 | > 7680 |  | 7110 | > 27 | >38.5 | 
Cl.N=C(N)c1ccc(NCCCCCNc2ccc(C(=N)N)cc2)cc1 |  | 950 | < 1 | > 950 | 6 | 158 |  | 502 | 2 |  | >29.3
CNC(=N)c1ccc(OCCCCCOc2ccc(C(=N)NC)cc2)cc1.Cl.Cl | >60 | 152000 | 24 | 6330 | 4 | 38000 | Active | 4690 | 32 |  | >41
CC(C)NC(=N)c1cccc(OCCCCOc2cccc(C(=N)NC(C)C)c2)c1 |  | > 171000 | 619 | > 276 | 13 | > 13200 |  | 19300 | > 9 |  | 
N=C(N)c1ccc(OCCCCOc2ccc(C(=N)N)cc2[N+](=O)[O-])c([N+](=O)[O-])c1 |  | 42800 | 181 | 236 | 18 | 2380 |  | 15100 | 3 |  | 
Cl.Cl.N=C(N)c1ccc(OCCCCCCOc2ccc(C(=N)N)cc2)cc1 | >51.8 | 10500 | 36 | 292 | 15 | 700 |  | 1970 | 5 |  | >44.3
COc1cc(C(=N)N)ccc1OCCCOc1ccc(C(=N)N)cc1OC.Cl.Cl | >60 | 114000 | 23 | 4960 | 62 | 1840 | Active | 6890 | 17 |  | >52.8
Cl.Cl.N=C(N)c1ccc(OCCCCCOc2ccc(C(=N)N)cc2C(N)=O)c(C(N)=O)c1 | 26.5 | > 168000 | 45 | > 3730 | 38 | > 4420 | inactive | > 50000 |  |  | 
Cl.c1cc(C2=NCCN2)ccc1OCCCCCOc1ccc(C2=NCCN2)cc1 | >39 | > 178000 | 53 | > 3360 | 3 | > 59300 | inactive | 2770 | > 64 |  | 
CC(C)NC(=N)c1ccc(OCCCCCOc2ccc(C(=N)NC(C)C)c(F)c2)cc1F |  | 131000 | 259 | 506 | 7 | 18700 |  | 15000 | 9 |  | 
